The values below come from ChEMBL document CHEMBL1122098, “2-Amino-4,7-dimethoxyindan derivatives: synthesis and assessment of dopaminergic and cardiovascular actions” (1982).

Format in all cases: functional
For test [1], the species on record is Rattus norvegicus. The test is described as follows: Tested for the alteration in rat CNS transmitter synthesis by […] of Dopa from caudate nucleus. Further details: concentration or dose not given beside the values. The procedure, abridged:
(§1)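 Rat in vivo synthesis-index model (Carlsson): test compound 4.0 mg/kg sc given 30 min before GBL 750 mg/kg ip in distilled water; apomorphine 4.0 mg/kg sc 5 min before GBL. Five min after GBL, NSD 1015 100 mg/kg ip in saline; decapitation 30 min later. Dopa in caudate nucleus and 5-HTP in olfactory tubercle measured, expressed as percent of saline+GBL control; p < 0.05 criterion.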

In test [2] the test system is Felis catus. The test is described as follows: Tested for the percent change in blood pressure after administration in cat. The procedure, abridged:
(§2)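 Cats 2-4 kg, either sex, anesthetized with pentobarbital sodium 30 mg/kg ip, pretreated with atropine sulfate 0.2 mg/kg iv. Compounds in saline given as iv bolus via femoral catheter. Blood pressure and heart rate recorded. Right cardioaccelerator nerve stimulated at 2 Hz, 5-ms pulses, 20–25 V supramaximal; inhibition of the positive chronotropic response measured, with ED50 calculated. Haloperidol 100 µg/kg iv given beforehand for blockade.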

Test [3] can be described thus: Tested for the ratio between rat rotation and the potency to apomorphine. The procedure, abridged:
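Rats with unilateral substantia nigra 6-hydroxydopamine lesions (6 µg in 3 µl). HCl salts in saline given sc, screened at 2 mg/kg; contralateral turns recorded automatically for at least 1 h as turns per hour. Dose-response curves used 4-5 animals; potency ratio to apomorphine with 95% CI calculated over 60 min after dosing.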

For test [4], the species on record is Felis catus. The test is described as follows: Tested for the inhibition of cardioaccelerator nerves in cat. To be noted: read-out: ID50 (the source's name). The essentials:
as §2

The species named for test [5] is Rattus norvegicus. The experiment in a line: Tested for the alteration in rat CNS transmitter synthesis by […] of 5-HTP from olfactory tubercle. Further details: concentration or dose not given beside the values. The essentials: as §1
Test [6] has as its system Felis catus. The test is described as follows: Tested for the change in heart rate after administration in cat. The essentials:
as §2

For `COc1ccc(OC)c2c1CC(N)C2`, the results for the Control in the test listed under Rattus norvegicus [1] and in the test listed under Rattus norvegicus [5] were 94% and 109.7%, respectively. For the same compound, the BP change with Felis catus [2] was determined as 6.3%. The Ratio in test [3] came to 8.7. Also, the ED50 in the test filed under Felis catus [4] was determined as 1.55 µmol/kg. The HR in the test with Felis catus [6] worked out at 0 beats min-1.
Consider `COc1ccc(OC)c2c1CC(NC(C)C)C2`, for which the BP change in the test with Felis catus [2] is given as 3.8%. Also, the ED50 in the test filed under Felis catus [4] came out at 1.1 µmol/kg. This compound yielded an HR in the test with Felis catus [6] of 0 beats min-1.
Take `COc1ccc(OC)c2c1CC(N(C)C)C2`: the BP change in the test with Felis catus [2] is recorded as 51.8%. The Ratio in test [3] was determined as 0.019. In the test listed under Felis catus [4], the ED50 is 1.16 µmol/kg. In the test on Felis catus [6], this compound displayed an HR of 3.2 beats min-1.
`CCCN(CCC)C1Cc2c(OC)ccc(OC)c2C1`: the Control in the test listed under Rattus norvegicus [1] was found to be 31.8%; in the test listed under Rattus norvegicus [5], 51.5%. The BP change with Felis catus [2] is listed as -16.6%. The Ratio in test [3] came out at 0.13. Besides, the ED50 in the test filed under Felis catus [4] is 0.107 µmol/kg. The same compound showed an HR in the test on Felis catus [6] of -6.4 beats min-1.
For `CNC1CCc2c(OC)ccc(OC)c2C1` (configuration not stated), the Control is given as 103.8% in the test listed under Rattus norvegicus [1] and 33.2% in the test filed under Rattus norvegicus [5]. Moreover, the Ratio in test [3] came to 3.9.
For the compound `CN1CCc2cccc3c2[C@H]1Cc1ccc(O)c(O)c1-3` [APOMORPHINE], in the test listed under Rattus norvegicus [1], the Control was determined as 18.3%. Further, in test [3], the Ratio is 1. Moreover, the ED50 in the test listed under Felis catus [4] was determined as 0.103 µmol/kg.
With `CNC1Cc2c(OC)ccc(OC)c2C1`, the Control in the test filed under Rattus norvegicus [1] is 67.9%; in the test filed under Rattus norvegicus [5], 94.7%. The BP change in the test on Felis catus [2] came out at 28.1%. Moreover, the Ratio in test [3] was 8.2. Further, the ED50 in the test filed under Felis catus [4] came to 1.23 µmol/kg. In the test on Felis catus [6], this compound showed an HR of 2.5 beats min-1.
For the compound `CCCNC1Cc2c(OC)ccc(OC)c2C1`, the Control came to 79.1% in the test listed under Rattus norvegicus [1] and 104.7% in the test listed under Rattus norvegicus [5]. Further, in the test on Felis catus [2], the BP change is 0.7%. In addition, the Ratio in test [3] is 7.4. Further, the ED50 in the test listed under Felis catus [4] is 1.1 µmol/kg. The same compound had an HR in the test on Felis catus [6] of -3.2 beats min-1.
